Key:
Glucocerebrosidase (GC) [1] = target: T1, Glucocerebrosidase (GC) (Homo sapiens, UniProt P04062, R534H); assay: "blue" GC enzyme kinetic assay, 384-well; assay type: biochemical; conditions: substrate of "blue" assay, 1.9 nM enzyme
T1 sequence (P04062 40-536 R534H): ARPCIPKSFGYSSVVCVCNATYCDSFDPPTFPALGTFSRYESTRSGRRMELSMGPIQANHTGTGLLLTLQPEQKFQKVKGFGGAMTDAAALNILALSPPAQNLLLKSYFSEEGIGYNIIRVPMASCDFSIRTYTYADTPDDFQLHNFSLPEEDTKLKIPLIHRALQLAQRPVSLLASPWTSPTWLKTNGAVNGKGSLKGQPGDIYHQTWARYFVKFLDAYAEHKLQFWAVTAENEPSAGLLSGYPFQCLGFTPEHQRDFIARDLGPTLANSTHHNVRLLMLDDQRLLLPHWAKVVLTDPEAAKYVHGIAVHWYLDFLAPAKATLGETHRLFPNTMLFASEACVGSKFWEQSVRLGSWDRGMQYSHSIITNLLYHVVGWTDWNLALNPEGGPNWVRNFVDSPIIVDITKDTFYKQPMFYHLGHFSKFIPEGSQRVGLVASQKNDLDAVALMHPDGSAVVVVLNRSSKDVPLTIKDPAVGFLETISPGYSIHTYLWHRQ
Method in brief: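 384-well format. 1.9 nM GC in pH 5.9 buffer (50 mM citric acid, 176 mM K2HPO4, 0.01% Tween-20, 10 mM sodium taurocholate). Reaction started with 4MU-β-Glc at final 3000–23.4 μM (1:2 series, eight levels), run at RT. Separate plates were stopped with 1 M NaOH/1 M glycine pH 10 at 2, 4, 6, 8, 10 and 12 min and read at 440 nm. Product was quantified from a 4-methylumbelliferone standard curve.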

[2] = CBE solutions in DMSO left at RT for more than a few hours (data not shown)
Glucocerebrosidase (GC) [3] = target: T1, Glucocerebrosidase (GC); assay: Res-β-Glc; assay type: biochemical
Glucocerebrosidase (GC) [4] = target: T1, Glucocerebrosidase (GC); assay: 4MU-β-Glc; assay type: biochemical; conditions: read-out: IC50 in the "blue" GC assay; known GC inhibitors; 800 μM 4MU-β-Glc, 1.9 nM enzyme
Glucocerebrosidase (GC) [5] = target: T1, Glucocerebrosidase (GC); assay: "red" GC enzyme kinetic assay, 384-well; assay type: biochemical; conditions: substrate of "red" assay, 1.9 nM enzyme
Method in brief: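 Kinetics were run in 384-well plates with 1.9 nM GC in pH 5.9 citrate/K2HPO4 buffer containing 0.01% Tween-20 and 10 mM sodium taurocholate. Res-β-Glc was added at final 100, 60, 40, 20, 10, 5 and 2.5 μM at RT, with no stop step. One plate was read continuously for 610 nm emission at 2 min intervals. Product was converted using a resorufin standard curve in assay buffer.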

[6] = varied substrate concentrations

Cc1cc(=O)oc2cc(O[C@@H]3O[C@H](CO)[C@@H](O)[C@H](O)[C@H]3O)ccc12 [4MU-β-Glc, 4-methylumbelliferyl β-D-glucopyranoside]
Vmax (Glucocerebrosidase (GC) [1]): 1.56 pmol/min | Km (Glucocerebrosidase (GC) [1]; [6]): 768 µM

O[C@H]1[C@H](O)[C@@H](O)[C@@H]2O[C@@H]2[C@@H]1O [CBE, Conduritol β-epoxide]
shift of IC50 value [2]: 2- to 10 fold | IC50 (Glucocerebrosidase (GC) [3]; read-out: IC50 in the "red" GC assay, known GC inhibitors, 30 μM Res-β-Glc, 1.9 nM enzyme): 13 µM | IC50 (Glucocerebrosidase (GC) [4]): 15.4 µM

N.N.[Cl][Pt][Cl] [Cisplatin]
GC inhibitory activity on hit confirmation (Glucocerebrosidase (GC) [3]; neat samples of primary hits, "red" GC enzyme assay): inactive

O=c1ccc2nc3ccc(O[C@@H]4O[C@H](CO)[C@@H](O)[C@H](O)[C@H]4O)cc3oc-2c1 [Res-β-Glc, Resorufin β-D-glucopyranoside]
Vmax (Glucocerebrosidase (GC) [5]): 7.11 pmol/min | Km (Glucocerebrosidase (GC) [5]; [6]): 33 µM

CN[C@@H](C)[C@H](O)c1ccccc1 [compound 1, (-)-Ephedrine hemisulfate]
IC50 (Glucocerebrosidase (GC) [3]): 0.79 µM

O=C(/C=C/c1ccc(O)cc1)c1ccc(O)cc1O [compound 2, Isoliquiritigenin]
IC50 (Glucocerebrosidase (GC) [3]): 2.57 µM

CC[N+](CC)(CC)CCOc1cccc(OCC[N+](CC)(CC)CC)c1OCC[N+](CC)(CC)CC [compound 3, Gallamine triethiodide]
IC50 (Glucocerebrosidase (GC) [3]): 3.59 µM

C[N+]1(C)CCN(c2ccccc2)CC1 [compound 6, 1,1-Dimethyl-4-phenyl-piperazinium iodide]
IC50 (Glucocerebrosidase (GC) [3]): 6.8 µM

O=c1c2ccccc2[se]n1-c1ccccc1 [compound 10, Ebselen]
IC50 (Glucocerebrosidase (GC) [3]): 0.63 µM
